Experimental data published in ChEMBL document CHEMBL1146564, “Absolute configuration of sesquiterpenes from Crossopetalum tonduzii and their inhibitory effects on Epstein-Barr virus early antigen activation in Raji cells” (J Nat Prod, 2003).

What was measured:
Type in all cases: cell-based
[1] = Cytotoxicity against human Raji cells assessed as cell viability at 10 molar ratio/TPA after 48 hrs; settings: read-out: Activity
Method in brief: (§1)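 Raji cells (EBV genome-carrying Burkitt's lymphoma lymphoblastoid line) in RPMI-1640 were incubated 48 h at 37 °C with n-butyric acid (4 mmol), TPA (32 pmol = 20 ng/mL) and test compound at 10, 100, 500 or 1000 mol ratio to TPA (0.32, 3.2, 16, 32 nmol). Viability is given as percentage of Raji cells.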

Raji [2] = experiment: Inhibition of 12-O-tetradecanoylphorbol-13-acetate-induced EBV-early antigen activation in human Raji cells at 10 molar ratio after 48 hrs relative to TPA; parameters: scale not given: the % may be the effect or the level left; settings: human gammaherpesvirus 4
Method in brief: (§2)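 EBV-EA induction in Raji cells (RPMI-1640). Cells were held 48 h at 37 °C with n-butyric acid (4 mmol), TPA (32 pmol = 20 ng/mL) and compound at 10–1000 mol ratio/TPA (0.32–32 nmol). EA-positive cells were detected on smears by indirect immunofluorescence. Induction is expressed as percentage relative to the TPA-only positive control. β-Carotene served as reference.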

[3] = Cytotoxicity against human Raji cells assessed as cell viability at 500 molar ratio/TPA after 48 hrs; settings: read-out: Activity; method in brief: as §1
[4] = Cytotoxicity against human Raji cells assessed as cell viability at 100 molar ratio/TPA after 48 hrs; settings: read-out: Activity; method in brief: as §1
Raji [5] = experiment: Inhibition of 12-O-tetradecanoylphorbol-13-acetate-induced EBV-early antigen activation in human Raji cells at 1000 molar ratio after 48 hrs relative to TPA; parameters: scale not given: the % may be the effect or the level left; settings: human gammaherpesvirus 4; method in brief: as §2
[6] = Cytotoxicity against human Raji cells assessed as cell viability at 1000 molar ratio/TPA after 48 hrs; settings: read-out: Activity; method in brief: as §1
Raji [7] = experiment: Inhibition of 12-O-tetradecanoylphorbol-13-acetate-induced EBV-early antigen activation in human Raji cells at 100 molar ratio after 48 hrs relative to TPA; parameters: scale not given: the % may be the effect or the level left; settings: human gammaherpesvirus 4; method in brief: as §2
Raji [8] = experiment: Inhibition of 12-O-tetradecanoylphorbol-13-acetate-induced EBV-early antigen activation in human Raji cells at 500 molar ratio after 48 hrs relative to TPA; parameters: scale not given: the % may be the effect or the level left; settings: human gammaherpesvirus 4; method in brief: as §2

| Compound | viability at 48 h, 10 molar ratio/TPA [1] | Activity (Raji [2]) | viability at 48 h, 500 molar ratio/TPA [3] | viability at 48 h, 100 molar ratio/TPA [4] | Activity (Raji [5]) | viability at 48 h, 1000 molar ratio/TPA [6] | Activity (Raji [7]) | Activity (Raji [8]) |
| --- | --- | --- | --- | --- | --- | --- | --- | --- |
| CC1=C(/C=C/C(C)=C/C=C/C(C)=C/C=C/C=C(C)/C=C/C=C(C)/C=C/C2=C(C)CCCC2(C)C)C(C)(C)CCC1 [BETA CAROTENE] | 100% | 100% | 80% | 100% | 8.6% | – | – | – |
| CCC(C)C(=O)OC[C@]12[C@H](OC(=O)c3ccccc3)[C@@H](OC(C)=O)[C@@H]3[C@@H](OC(C)=O)[C@]1(OC3(C)C)[C@@](C)(O)C[C@H](OC(C)=O)[C@@H]2OC(C)=O (stereo not given in full) | > 80% | 96.7% | > 80% | > 80% | 0% | 70% | 79.2% | 22% |
| CCC(C)C(=O)OC[C@]12[C@H](OC(=O)c3ccccc3)[C@@H](OC(C)=O)[C@@H]3[C@@H](OC(C)=O)[C@]1(OC3(C)C)[C@@](C)(O)C[C@H](OC(=O)c1ccccc1)[C@@H]2OC(C)=O (stereo not given in full) | > 80% | 96% | > 80% | > 80% | 4.6% | 60% | 75.9% | 33.8% |
| CCC(C)C(=O)OC[C@]12[C@H](OC(=O)c3ccccc3)[C@@H](OC(C)=O)[C@@H]3[C@@H](OC(C)=O)[C@]1(OC3(C)C)[C@@](C)(O)C[C@H](O)[C@@H]2OC(C)=O (stereo not given in full) | > 80% | 90.5% | > 80% | > 80% | 0% | 60% | 73.7% | 31.2% |
| CCC(C)C(=O)OC[C@]12[C@H](OC(=O)c3ccccc3)[C@@H](O)[C@@H]3[C@@H](O)[C@]1(OC3(C)C)[C@@](C)(O)C[C@H](OC(C)=O)[C@@H]2OC(C)=O (stereo not given in full) | > 80% | 90.1% | > 80% | > 80% | 0% | 60% | 74% | 32.7% |
| CCC(C)C(=O)OC[C@]12[C@H](OC(=O)c3ccccc3)[C@@H](OC(C)=O)[C@@H]3[C@@H](O)[C@]1(OC3(C)C)[C@@](C)(O)C[C@H](OC(C)=O)[C@@H]2OC(C)=O (stereo not given in full) | > 80% | 94.1% | > 80% | > 80% | 0% | 70% | 77.4% | 21.8% |
